# Assay results as given in publication PMC10245909 (bioRxiv, 2023).
# Structures can show the parent of a compound that is named as a salt.
# Columns and labels:
# [1] = tested on: C. parvum; assay: Initial screen of gut metabolites on C. parvum growth in HCT-8 cells; type: cell-based, Cryptosporidium parvum; settings: 24 hpi, metabolite at 1 mM (0.1 mM for bile acids/salts)
# How it was run: (§1)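 Confluent HCT-8 cells (1.5 × 10^5/well, grown ~24 h) were infected with 5 × 10^5 bleached oocysts together with a single metabolite diluted in culture medium (1 mM or 0.1 mM) for 24 h. Parasite and host cell numbers are given as ratios to PBS control wells on the same plate. Each metabolite was run in triplicate across six separate experiments.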
# [2] = tested on: C. parvum; assay: C. parvum growth assay in HCT-8 cells; type: cell-based, Cryptosporidium parvum; settings: for EC50: HCT-8, 24 h; for Cp infection, treatment started 4 hpi: 4 – 24 hpi; for Cp growth, treatment 0 – 4 hpi only: first four hours of infection only
# [3] = tested on: AhR; settings: cited from earlier work
# [4] = tested on: C. parvum; assay: Antibody and EdU labeling of C. parvum life cycle stages in HCT-8 cells; type: cell-based, Cryptosporidium parvum; settings: EC90 concentrations; for life cycle stage progression: first 24 hpi, EdU pulses
# [5] = tested on: C. parvum; assay: Air-liquid interface; type: cell-based, Cryptosporidium parvum; settings: for time after washout to significant recovery in Cp growth: treated 48 h at EC50 concentration; for EC50 / EC90: Cryptosporidium parvum; for EC50: read-out: EC50 for Cp in ALI cultures; for EC90: read-out: EC90 for Cp in ALI cultures
# How it was run: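 ALI transwells were coated with 10% Matrigel and seeded with irradiated mouse 3T3 fibroblasts (8 × 10^4/transwell). Top medium was removed after 7 days, and 5 × 10^4 oocysts were added on top 3 days later. After ~4 h the tops were washed twice with DPBS and day-0 wells scraped. Test compound at three levels or 1% DMSO went in the bottom medium for ~48 h, then transwells moved to normal medium. Parasite genome eq. by DNA extraction, normalized to DMSO at each time point; six replicates (3 technical × 2 experiments).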
# [6] = tested on: C. parvum; assay: Metabolite treatment of C. parvum-infected GKO mice; type: in vivo, mouse
# [7] = tested on: HCT-8 cells; assay: Host nuclei in growth assay with mitochondrial inhibitors; type: cell-based, human; settings: for host cell toxicity at Cp-inhibitory levels: HCT-8, 24 h, at EC50 levels
# How it was run: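 Confluent HCT-8 cells (1.5 × 10^5/well) were infected with 1 × 10^5 bleached oocysts and exposed ~24 h to test compounds, serially diluted 1:2 from 40 μM (final, 1% DMSO). Cells were fixed in 4% formaldehyde, permeabilized/blocked in 0.1% Triton-X/1% BSA, Hoechst-stained and counted, with values relative to the 1% DMSO control mean. Four replicates (2 technical × 2 experiments).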
# [8] = tested on: Cp mitosome; assay: Mitotracker CMXRos staining of C. parvum mitosome; type: cell-based, Cryptosporidium parvum; settings: 2 x EC90 indole 1.76 mM, 7CNI 1 mM, CCCP 10 μM; 2 h or 24 h
# How it was run: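 HCT-8 cells on coverslips were infected with 5 × 10^5 oocysts, washed twice with DPBS, and exposed in 1% DMSO medium either 22–24 hpi (2 h) or continuously to 24 hpi. MitoTracker Red CMXRos (50 nM final) was added 45 min before fixation at 24 hpi. Staining used 1E12 with Alexa Fluor 488 secondary plus Hoechst. Four replicates (2 technical × 2 experiments).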
# [9] = tested on: AhR target genes AhRR and CYP1A1; settings: HCT-8 AhR KO 1 and KO 2, VAF347 500 nM, 24 h
# [10] = tested on: C. parvum; settings: dietary supplementation, malnourished neonatal mice; cited from earlier work
# [11] = tested on: HCT-8 cells; assay: Host cell numbers in the initial metabolite screen; type: cell-based, human; settings: metabolite at 1 mM, 24 h
# How it was run: as §1
# [12] = tested on: C. parvum; assay: C. parvum growth assay in HCT-8 AhR KO cell lines; type: cell-based, Cryptosporidium parvum; settings: HCT-8 AhR KO cells, 24 h, indole 1 mM, 4HI 1 mM
# [13] = tested on: HCT-8 cells; assay: Seahorse metabolic assays; type: cell-based, human; settings: 18 h
# [14] = tested on: C. parvum; settings: neonatal mice, only when gut microflora present; cited from earlier work
# [15] = Cryptosporidium parvum, read-out: Cp EC50
# [16] = Cryptosporidium parvum, HCT-8, read-out: EC90 for Cp, HCT-8 cells
# [17] = indole 0.5-2 mM, 7CNI 0.25-1 mM
compound,measurement,setting,value
Oc1cccc2[nH]ccc12 [4-hydroxyindole],effect on Cp growth (Cp numbers relative to PBS control),[1],significantly inhibited
same,EC50,[2]; [15],1260 µM
Cc1cccc2[nH]ccc12 [4-methylindole],AhR signaling in vitro,[3],activate AhR signaling
O=C(O)Cc1c[nH]c2ccc(O)cc12 [5-hydroxyindole-3-acetic acid],effect on Cp growth (Cp numbers relative to PBS control),[1],no effect
Cc1ccc2cc[nH]c2c1 [6-methylindole],AhR signaling in vitro,[3],activate AhR signaling
N#Cc1cccc2cc[nH]c12 [7-cyanoindole],life cycle stage progression,[4],delayed progression through sequential life cycle stages
same,time after washout to significant recovery in Cp growth,[5]; ALI,4 days
same,EC50,[5],379 µM
same,EC90,[5],688 µM
same,survival rate,[6]; 50 mg/kg BID 7 days,did not significantly increase survival rate
same,mean Cp oocysts per mg feces by 9 dpi,"[6]; 50 mg/kg BID 7 days, after end of treatment",rebounded
same,body weight vs vehicle- or indole-treated mice,"[6]; 50 mg/kg BID, 5 and 7 dpi",weighed significantly more
same,EC90,[2]; [16],500 µM
same,"Cp infection, treatment started 4 hpi",[2]; EC90 concentrations,significantly inhibited Cp infection
same,"Cp growth, treatment 0 – 4 hpi only",[2]; EC90 concentrations,neither indole nor 7CNI inhibited Cp growth
COc1cccc2cc[nH]c12 [7-methoxyindole],AhR signaling in vitro,[3],activate AhR signaling
"N#CC(C#N)=NNc1cccc(Cl)c1 [CCCP, carbonyl cyanide m-chlorophenyl hydrazone]",host toxicity at high concentration,"[7]; HCT-8, 40 μM and 20 μM",observed host toxicity
same,host cell toxicity at Cp-inhibitory levels,[7],not due to host cell toxicity
same,Mitotracker staining of Cp mitosomes,[8],decreases Mitotracker staining
FC(F)(F)c1ccc(Nc2nccc(-c3cccc(Cl)c3)n2)cc1 [VAF347],CYP1A1 gene expression in AhR KO lines,[9],lost the ability to upregulate CYP1A1 gene expression
N=C(N)NCCC[C@H](N)C(=O)O [arginine],severity of C. parvum infection,[10],decrease severity of C. parvum infection
"C[C@H](CCC(=O)O)[C@H]1CC[C@H]2[C@@H]3CC[C@@H]4C[C@H](O)CC[C@]4(C)[C@H]3C[C@H](O)[C@]12C [deoxycholate, sodium deoxycholate]",effect on Cp growth (Cp numbers relative to PBS control),[1],significantly inhibited
C[C@H](CCC(=O)O)[C@H]1CC[C@H]2[C@@H]3CC[C@@H]4C[C@H](O)CC[C@]4(C)[C@H]3C[C@H](O)[C@]12C [deoxycholic acid],host toxicity in screen,[11],significant host toxicity
c1ccc2[nH]ccc2c1 [indole],morphology of mature merozoites (1E12 labeling),[4]; 22 h,did not observe any obvious morphological defects
same,time until which total number of Cp did not significantly differ from DMSO,"[4]; HCT-8, start of second round of merogony",~ 16 hpi
same,life cycle stage progression,[4],delayed progression through sequential life cycle stages
same,"Cp growth recovery after washout, 2 x EC90","[5]; ALI, treated 48 h at 2 x EC90 concentration",no recovery
same,time after washout to significant recovery in Cp growth,[5]; ALI,2 days
same,"Cp growth recovery after washout, EC90","[5]; ALI, treated 48 h at EC90 concentration",Some growth recovery (though not significant)
same,EC50,[5],577 µM
same,EC90,[5],1890 µM
same,Cp sensitivity in AhR KO cells,[12],remained sensitive
same,basal and stressed respiratory rate in HCT-8 WT and AhR KO cells,"[13]; indole 0.5, 1, 2 mM, stressed = after FCCP and oligomycin",significantly impaired in a dose-dependent manner
same,basal and maximal levels of mitochondrial respiration (OCR),"[13]; indole 0.5, 1, 2 mM, 7CNI 0.25, 0.5, 1 mM, dose-dependent",significantly reduced
same,ATP production rate by glycolysis,[13]; [17],remained similar
same,ATP production rate by the mitochondria,[13]; [17],significant reduction
same,spare respiratory capacity,[13]; [17],diminished
same,total ATP production rate,[13]; [17],lower total ATP production rate
same,median survival time,"[6]; 50 mg/kg BID 7 days, vehicle 11 dpi",17 dpi
same,Cp oocysts shed in feces,"[6]; 50 mg/kg oral gavage twice daily 7 days, by 5 dpi",no effect
same,EC50,[2]; [15],411 µM
same,EC90,[2]; [16],880 µM
same,"Cp infection, treatment started 4 hpi",[2]; EC90 concentrations,significantly inhibited Cp infection
same,"Cp growth, treatment 0 – 4 hpi only",[2]; EC90 concentrations,neither indole nor 7CNI inhibited Cp growth
same,Cp infection after pre-treatment of host cells,"[2]; EC90 concentrations, host cells pre-treated 20 h before infection",did not affect subsequent Cp infection
same,EC90,"[2]; read-out: EC90 for Cp, HCT-8 cells",877 µM
same,Mitotracker staining of Cp mitosomes,[8],significantly decreased Mitotracker staining
C[C@H](CCC(=O)O)[C@H]1CC[C@H]2[C@@H]3CC[C@@H]4C[C@H](O)CC[C@]4(C)[C@H]3CC[C@]12C [lithocholic acid],effect on Cp growth (Cp numbers relative to PBS control),[1],significantly inhibited
same,host toxicity in screen,[11],significant host toxicity
"CC[C@H]1/C=C/C=C/C[C@@H](C)[C@H](O)[C@@](C)(O)C(=O)[C@@H](C)[C@H](O)[C@@H](C)C(=O)[C@@H](C)[C@H](O)[C@@H](C)/C=C/C(=O)O[C@@H]2[C@H](C)[C@H](CC1)O[C@]1(CC[C@H](C)[C@H](C[C@@H](C)O)O1)[C@H]2C [oligomycin, reference compound]",host cell toxicity at Cp-inhibitory levels,[7],not due to host cell toxicity
same,EC50,"[2]; Cryptosporidium parvum, read-out: Cp EC50, OxPhos inhibitors",20.6 µM
CCCCC[C@H](O)/C=C/[C@H]1[C@H](O)CC(=O)[C@@H]1C/C=C\CCCC(=O)O [prostaglandin E2],host toxicity in screen,[11],significant host toxicity
Cc1ncc(CO)c(C=O)c1O [pyridoxal hydrochloride],effect on Cp growth (Cp numbers relative to PBS control),[1],significantly inhibited
same,EC50,[2]; [15],213 µM
same,Fold selectivity (host EC50 divided by Cp EC50),[2]; HCT-8 cells,44.6 fold
fumaric,effect on Cp growth (Cp numbers relative to PBS control),[1],impair growth
poly(I:C),C. parvum load,[14],reduced C. parvum load
propionic,effect on Cp growth (Cp numbers relative to PBS control),[1],impair growth
